Bioassay records: PubChem, several laboratories
M1 antagonist: M1 muscarinic receptor (rat) antagonism. hit rate 3.4% among 64,000. B-score at 10 µM. CHO-M1 cells, Fluo-4 calcium, ACh EC80 antagonist mode; stronger effect = lower value. P08482;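 active = calcium fluorescence response, raw or row-and-column corrected B-score, differing from the plate sample mean either way at a set confidence level, mostly lower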
Target sequence (P08482 whole entry, looked up): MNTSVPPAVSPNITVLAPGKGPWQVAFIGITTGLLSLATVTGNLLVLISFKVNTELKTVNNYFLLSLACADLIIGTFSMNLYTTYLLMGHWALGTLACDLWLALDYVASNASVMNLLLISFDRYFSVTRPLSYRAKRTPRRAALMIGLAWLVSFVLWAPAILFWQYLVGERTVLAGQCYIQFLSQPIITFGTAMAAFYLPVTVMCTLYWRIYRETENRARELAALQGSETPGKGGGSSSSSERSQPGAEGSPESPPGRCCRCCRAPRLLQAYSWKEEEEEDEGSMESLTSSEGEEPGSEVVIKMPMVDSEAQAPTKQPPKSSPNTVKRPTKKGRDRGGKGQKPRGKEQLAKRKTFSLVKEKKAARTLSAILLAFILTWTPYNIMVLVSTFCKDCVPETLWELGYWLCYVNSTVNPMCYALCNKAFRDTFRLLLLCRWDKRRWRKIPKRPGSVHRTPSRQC
BAP1 block: inhibitors of human BAP1 deubiquitinase. Q92560. recombinant BAP1, Ub-AMC hydrolysis fluorescence kinetic; stronger effect = lower value. calls only at 20 µM. hit rate 0.48% among 72,000. AID 436;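 active = activity remaining at or below 50% of control, provided the compound also passes the data quality filters; inactive = the rest, including low values that fail the filters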;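 also: 100% = DMSO wells rate and 0% = substrate alone blank rate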
M1 agonist: activates the M1 muscarinic receptor; CHO-M1 cells, Fluo-4 calcium fluorescence, agonist mode; stronger effect = higher value; B-score at 10 µM; hit rate 3% among 64,000; AID 626;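 active = fluorescence rise, raw or as B-score row- and column-corrected plate score, outside the 99.7% band of its plate's samples, either direction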
DAT uptake mod: human DAT dopamine uptake with cocaine, either direction; LLC-PK1 hDAT cells, [14C]-dopamine uptake with cocaine IC80; actives deviate in either direction; B-score at 10 µM; Q01959; AID 449768; hit rate 1.3% among 110,000;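 active = Z score or B-score, a plate-position-corrected score, falls beyond the plate's 99.7% confidence bounds, in either direction; inactive = both scores lie inside the 99.7% bounds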;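 also: scored against the spread of the other compound wells on the same plate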
HEK293 NFkB inh: lowers PMA/ionomycin-induced NF-kB signal in HEK293 cells; HEK-293 NF-kB luciferase reporter, luminescence; inhibition, % at 3 µM; hit rate 0.21% among 62,000; AID 465;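 active = inhibition above the mean of all tested compounds plus 3 SD, cut at about 40% in these data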;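 also: 0% = stimulated DMSO wells and 100% = 10 µM reference inhibitor 5653914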
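System: NF-kB luciferase reporter HEK-293 cells | Replication: Single test | Control set: DMSO vs reference inhibitor | Evaluation: % inhibition | Schedule: 1 h pretreatment, 16 h stimulation, 37 °C | Probe or stimulus: PMA with ionomycin | Compound dosing: One dose, 3 µM | Detection: Luciferase luminescence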
D1 mod: allosterically modulates the human D1 dopamine receptor; B-score at 10 µM; HEK293 D1, CRE-luciferase, dopamine EC30 potentiation; actives deviate in either direction; AID 641; hit rate 5.9% among 58,000; P21728;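 active = luminescence count or its row- and column-corrected plate score outside the 99.7% band of the plate's sample wells, on either side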
M1 antag confirm: confirmation of rat M1 muscarinic receptor antagonists | shares compounds with M1 antagonist | CHO-M1 cells, Fluo-4 calcium, ACh EC80 antagonism; stronger effect = lower value | calcium response (max-min fluorescence) at 10 µM | hit rate 43% among 1,700;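 active = calcium response below the same-plate mean of wells given acetylcholine alone at its 80%-effect dose, minus 3 SD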;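 also: raw fluorescence intensity difference in arbitrary instrument units and not normalized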
mGluR4 antag: acts on human mGluR4 in M1 antagonist selectivity test; hit rate 0.9% among 1,700; shares compounds with M1 antagonist; CHO-mGluR4 calcium flux, Fluo-4 fluorescence, glutamate EC80; stronger effect = lower value; fluorescence response (max-min) at 10 µM;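 active = fluorescence response below the plate's average for near-maximal glutamate wells, less 3 SD of those wells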;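 also: raw unnormalized fluorescence span taken in the window right after glutamate addition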
Active calls of the source: *; i = inactive; / = not tested or not shown. Hits are enriched below; roughly 7.2% of the tested compounds scored in any of these assays.

SMILES	M1 antagonist	BAP1 block	M1 agonist	DAT uptake mod	HEK293 NFkB inh	D1 mod	M1 antag confirm	mGluR4 antag
Cc1cccc(Cn2c(=O)c3c(nc4n3CCN4Cc3ccco3)n(C)c2=O)c1	0.191	i	-0.55	3.1	28.9	-0.25	/	/
Cc1cc(C)nc(NC2=NCCN2C(=O)Nc2ccc(Cl)c(Cl)c2)n1	-4.09*	/	-0.728	/	6.1	-0.0816	475	217
COCCN1CCN(c2c3c(nc4cc(-c5cccc(F)c5)nn24)CCC3)CC1	/	/	/	1.94	/	/	/	/
Clc1cccc(-c2nc3ccccc3c3nc4ccccc4n23)c1	/	i	/	/	/	/	/	/
COc1ccc2[nH]c3c(c2c1)CN(C)CC3	-1.94*	i	0.756	0.401	14.0	-2.65	448	193
CC(=O)Nc1nc(C)c(-c2csc(Nc3cccc([N+](=O)[O-])c3)n2)s1	/	/	/	0.332	/	/	/	/
Cc1cc2nc(SC(C)C(=O)O)[nH]c2cc1C (centres undefined)	0.519	i	0.816	/	0.4	-0.0477	/	/
COc1ccc(-c2noc(-c3cc(C)cc(C)c3)n2)cc1OC	-3.05*	i	-1.36	-0.459	0.2	-0.641	468*	231
CCOc1ccc(C(=O)Nc2ccc(N3CCN(C)CC3)cc2)cc1Br	-3.48*	i	-0.718	/	-5.9	-6.42*	361*	242
Cc1ccc(S(=O)(=O)N(C(=O)NC(=O)Nc2cccc(C(F)(F)F)c2)c2ccccc2)cc1	/	i	/	/	/	/	/	/
Nc1c(C(=O)Nc2ccccc2)sc2nc(-c3ccncc3)ccc12	/	i	/	/	/	/	/	/
COc1ccccc1N1CCN(C(=O)Cc2cccs2)CC1	-1.85*	i	-0.426	0.111	9.5	0.485	544	200
CC(=O)c1ccc(NC(=O)c2ccccc2Cl)cc1	/	i	/	/	/	/	/	/
O=C(CCn1nc(-c2ccc(Cl)cc2)ccc1=O)N1CCN(c2ccccn2)CC1	-3*	i	1.26	/	-7.2	2.17	584	247
O=C(C1CCCO1)N1CCN(c2c3c(nc4cc(-c5ccc(F)cc5)nn24)CCC3)CC1 (centres undefined)	-3.6*	i	1.24	1.09	-0.6	-0.297	661	243
CCOc1ccccc1NC(=O)CN(c1ccc(C)cc1)S(=O)(=O)c1c(C)noc1C	0.00981	i	0.032	1.6	13.9	1.42	/	/
Cc1noc(C)c1COC(=O)c1ccccc1Sc1ccccc1C#N	0.544	i	0.136	-0.159	4.6	0.0357	/	/
COc1ccc(C(=O)Nc2cccc(NC(=O)c3cccc(Cl)c3)c2)cc1[N+](=O)[O-]	/	i	/	/	/	/	/	/
CCOc1ccccc1OCCOc1cccc(C(F)(F)F)c1	/	/	/	-0.998	/	/	/	/
O=C(c1cc(-c2ccco2)on1)N1CCN(C(c2ccccc2)c2ccccc2)CC1	-2.75*	i	-1.48	0.773	10.7	-0.403	458	170
O=c1cc(CSc2nnnn2-c2ccccc2)nc2nc[nH]n12	-2.05*	i	-0.0618	-0.424	1.6	-0.579	626	258
CCOC(=O)N1CCN(C(=O)C2CCN(Cc3nc(-c4ccccc4C)oc3C)CC2)CC1	-3.04*	i	-0.723	/	-0.2	-0.142	538	224
Cc1cc2nc(SCCN3CCCC3)[nH]c2cc1C	-1.91*	i	0.56	-7.77*	-0.6	/	440	185
CC(=O)Nc1ccc(N2C(C(C)=O)=NN(c3ccccc3)C2c2cccs2)cc1 (centres undefined)	/	/	/	-0.486	/	/	/	/
OC[C@H]1O[C@@H](n2cnc3c(NCCc4ccccc4)ncnc32)C(O)[C@H]1O (some centres undefined)	/	i	/	/	/	/	/	/
SMILES	M1 antagonist	BAP1 block	M1 agonist	DAT uptake mod	HEK293 NFkB inh	D1 mod	M1 antag confirm	mGluR4 antag
Cc1cc(C)n(-c2ccc(C(=O)OCC(=O)N(CC(C)C)C3CCS(=O)(=O)C3)cc2)n1 (centres undefined)	-2.45*	i	-1.72	0.4	6.8	0.192	595	220
Cc1ccc(C)c(N2CCN(S(=O)(=O)c3ccc4c(c3)OCCO4)CC2)c1	-1*	i	-0.127	1.04	7.5	-0.358	641	235
COc1ccc(C(=O)Nc2ccc(C(=O)OCC(C)C)cc2)cc1	/	i	/	/	/	/	/	/
CCCN(CCO)Cc1cccc(Cl)c1	-2.57*	i	-0.0125	-0.409	5.3	-0.00547	715	194
Cc1nnc(SCC(=O)NC(C)(C)C)n1CCc1ccccc1	0.0542	i	-0.338	-0.473	7.2	-1.57	/	/
COCc1cc(C)nc(NCCO)c1C#N	/	/	/	-0.459	/	/	/	/
CCN(CC)CCCN(C(=O)c1cccs1)c1nc(-c2ccc(OC)cc2)cs1	-5.35*	i	-1.41	2.46	-3.5	-1.85	321*	237
Cc1c(C(=O)NCCc2ccccc2)oc2ccc(S(=O)(=O)N3CCC4(CC3)OCCO4)cc12	0.318	/	1.17	0.556	32.2	/	/	/
C=CCSc1nc(N)c(C(=O)Nc2ccccc2C)cc1C(N)=O	-3*	i	0.604	0.519	21.1	-0.317	614	248
Cc1oc(-c2ccc(Cl)cc2)nc1CN1CCCC(C(=O)NCCCN2CCCC2=O)C1 (centres undefined)	-3.97*	i	-0.828	/	17.0	0.558	510	247
CN1CCCCc2c1nc1c(c2N)CCCC1	-2.47*	i	-0.718	1.68	4.1	0.0148	509	264
COC(=O)c1ccc(C2c3c(n[nH]c3C)C(=O)N2c2ccc(C)cc2)cc1 (centres undefined)	-1.04*	i	-0.521	0.27	12.5	0.0297	450*	206
CCc1ccc(CN(C)CCc2ccccn2)cc1	-7.31*	i	0.344	0.0227	9.3	-0.58	357*	208
CC(C)Cn1cc(C(=O)NCC2CCCO2)c2c3ccccc3n(C)c2c1=O (centres undefined)	-5.92*	/	1.63	-1.79	19.3	0.417	577	212
c1ccc(-c2nc(NCc3ccco3)c3oc4ccccc4c3n2)cc1	/	/	/	-0.00397	/	/	/	/
N#CC1=C(N)N2C(=C(C#N)C13CCN(Cc1ccccc1)CC3)Nc1ccccc12	-3.42*	i	-0.429	0.0826	4.7	-0.177	405*	187
CN1CCN(C2=C(Cl)C(=O)N(CCc3ccccc3)C2=O)CC1	-5.67*	i	-1.25	0.357	8.3	/	376*	244
CCCCn1c(=O)[nH]c2ccccc21	-2.36*	i	-2.19	-0.112	13.1	-0.468	674	225
Cc1csc(NC(=O)c2ccccc2C(=O)O)n1	-3.03*	i	-0.175	0.354	1.5	-0.347	605	254
O=C(Nc1ccc(S(=O)(=O)N2CCOCC2)cc1)c1ccc(Cl)cc1	-0.553	i	-0.429	-0.595	18.7	-1.36	/	/
CC(=O)c1cccc(NC(=O)C2CCCN2S(=O)(=O)c2cccc3cccnc23)c1 (centres undefined)	0.0867	i	-0.402	0.584	19.5	-0.308	/	/
COc1ccccc1N1CCN(C(=O)C2c3ccccc3Oc3ccccc32)CC1	-1.33*	i	-0.207	-0.0726	20.5	-0.795	573	274
COc1ccc(CN2C(=O)C3C(c4ccccc4)OC4(C(=O)c5ccccc5C4=O)C3C2=O)cc1 (centres undefined)	/	i	/	/	/	/	/	/
CCOC(=O)c1c(NC(=O)COc2ccccc2C)sc(C(C)=O)c1C	/	i	/	/	/	/	/	/
O=C(Nc1ccccc1N1CCOCC1)c1cnccn1	/	/	/	-0.276	/	/	/	/
